Reference: ChEMBL document CHEMBL4689842, “EUbOPEN Chemogenomics Library wave 1” (2021)

Test system: U2OS
Experiment: Multiplex assay against U2OS
Assay type: toxicity, cell-based
Details: human
Outline: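 Hoechst33342, BioTracker Green Microtubule Cytoskeleton Dye, MitoTracker Red and Annexin V Alexa Fluor 680 were added to live cells at seeding, and imaging on a CQ1 microscope at 37°C and 5% CO2 followed compound addition. Gating by CellPathfinder machine learning separated cells into Hoechst high-intensity objects or normal cells, then normal cells into healthy, pyknosed or fragmented nuclei, then pyknosed cells into mitotic or apoptotic. Per cents of healthy-nucleus cells are reported for the tubulin, mitochondrial-mass and membrane-permeability phenotypes.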

[1] = 12 h, 1 µM, compound concentration 1 uM, replicate 1
[2] = 12 h, 1 µM, compound concentration 1 uM, replicate 2
[3] = 12 h, 10 µM, compound concentration 10 uM, replicate 1
[4] = 12 h, 10 µM, compound concentration 10 uM, replicate 2
[5] = 24 h, 1 µM, compound concentration 1 uM, replicate 1
[6] = 24 h, 1 µM, compound concentration 1 uM, replicate 2
[7] = 24 h, 10 µM, compound concentration 10 uM, replicate 1
[8] = 24 h, 10 µM, compound concentration 10 uM, replicate 2
[9] = 48 h, 1 µM, compound concentration 1 uM, replicate 1
[10] = 48 h, 1 µM, compound concentration 1 uM, replicate 2
[11] = 48 h, 10 µM, compound concentration 10 uM, replicate 1
[12] = 48 h, 10 µM, compound concentration 10 uM, replicate 2

CC1=C(C(=O)Nc2cc3cn[nH]c3cc2F)C(c2ccc(C(F)(F)F)cc2)CC(=O)N1 (stereo not drawn)
Population Apoptotic (%) [1]: 46% | Population Fragmented Nuclei (%) [1]: 9% | Population Healthy Nuclei (%) [1]: 78% | Population Hoechst High Intensity Objects (%) [1]: 4% | Population Membrane Permeable-Phenotype (%) [1]: 6% | Population Mitochondria Different-Phenotype (%) [1]: 5% | Population Mitotic Cells (%) [1]: 53% | Population Normal (%) [1]: 95% | Population Pyknosed Nuclei (%) [1]: 12% | Population Tubulin-Different-Phenotype (%) [1]: 10% | Total Cell Count [1]: 190 | Population Apoptotic (%) [2]: 50% | Population Fragmented Nuclei (%) [2]: 2% | Population Healthy Nuclei (%) [2]: 93% | Population Hoechst High Intensity Objects (%) [2]: 10% | Population Membrane Permeable-Phenotype (%) [2]: 4% | Population Mitochondria Different-Phenotype (%) [2]: 9% | Population Mitotic Cells (%) [2]: 50% | Population Normal (%) [2]: 89% | Population Pyknosed Nuclei (%) [2]: 4% | Population Tubulin-Different-Phenotype (%) [2]: 14% | Total Cell Count [2]: 76 | Population Apoptotic (%) [3]: 40% | Population Fragmented Nuclei (%) [3]: 7% | Population Healthy Nuclei (%) [3]: 77% | Population Hoechst High Intensity Objects (%) [3]: 8% | Population Membrane Permeable-Phenotype (%) [3]: 3% | Population Mitochondria Different-Phenotype (%) [3]: 9% | Population Mitotic Cells (%) [3]: 60% | Population Normal (%) [3]: 91% | Population Pyknosed Nuclei (%) [3]: 14% | Population Tubulin-Different-Phenotype (%) [3]: 4% | Total Cell Count [3]: 223 | Population Apoptotic (%) [4]: 50% | Population Fragmented Nuclei (%) [4]: 21% | Population Healthy Nuclei (%) [4]: 70% | Population Hoechst High Intensity Objects (%) [4]: 9% | Population Membrane Permeable-Phenotype (%) [4]: 5% | Population Mitochondria Different-Phenotype (%) [4]: 12% | Population Mitotic Cells (%) [4]: 50% | Population Normal (%) [4]: 90% | Population Pyknosed Nuclei (%) [4]: 7% | Population Tubulin-Different-Phenotype (%) [4]: 25% | Total Cell Count [4]: 97 | Population Apoptotic (%) [5]: 56% | Population Fragmented Nuclei (%) [5]: 8% | Population Healthy Nuclei (%) [5]: 82% | Population Hoechst High Intensity Objects (%) [5]: 2% | Population Membrane Permeable-Phenotype (%) [5]: 6% | Population Mitochondria Different-Phenotype (%) [5]: 9% | Population Mitotic Cells (%) [5]: 43% | Population Normal (%) [5]: 97% | Population Pyknosed Nuclei (%) [5]: 8% | Population Tubulin-Different-Phenotype (%) [5]: 9% | Total Cell Count [5]: 176 | Population Apoptotic (%) [6]: 42% | Population Fragmented Nuclei (%) [6]: 7% | Population Healthy Nuclei (%) [6]: 86% | Population Hoechst High Intensity Objects (%) [6]: 4% | Population Membrane Permeable-Phenotype (%) [6]: 10% | Population Mitochondria Different-Phenotype (%) [6]: 13% | Population Mitotic Cells (%) [6]: 57% | Population Normal (%) [6]: 95% | Population Pyknosed Nuclei (%) [6]: 6% | Population Tubulin-Different-Phenotype (%) [6]: 16% | Total Cell Count [6]: 93 | Population Apoptotic (%) [7]: 66% | Population Fragmented Nuclei (%) [7]: 6% | Population Healthy Nuclei (%) [7]: 86% | Population Membrane Permeable-Phenotype (%) [7]: 1% | Population Mitochondria Different-Phenotype (%) [7]: 6% | Population Mitotic Cells (%) [7]: 33% | Population Pyknosed Nuclei (%) [7]: 7% | Population Tubulin-Different-Phenotype (%) [7]: 4% | Total Cell Count [7]: 277 | Population Apoptotic (%) [8]: 75% | Population Fragmented Nuclei (%) [8]: 23% | Population Healthy Nuclei (%) [8]: 68% | Population Hoechst High Intensity Objects (%) [8]: 6% | Population Membrane Permeable-Phenotype (%) [8]: 4% | Population Mitochondria Different-Phenotype (%) [8]: 14% | Population Mitotic Cells (%) [8]: 25% | Population Normal (%) [8]: 93% | Population Pyknosed Nuclei (%) [8]: 8% | Population Tubulin-Different-Phenotype (%) [8]: 29% | Total Cell Count [8]: 119 | Population Apoptotic (%) [9]: 34% | Population Fragmented Nuclei (%) [9]: 7% | Population Healthy Nuclei (%) [9]: 85% | Population Hoechst High Intensity Objects (%) [9]: 2% | Population Membrane Permeable-Phenotype (%) [9]: 3% | Population Mitochondria Different-Phenotype (%) [9]: 12% | Population Mitotic Cells (%) [9]: 65% | Population Normal (%) [9]: 97% | Population Pyknosed Nuclei (%) [9]: 7% | Population Tubulin-Different-Phenotype (%) [9]: 11% | Total Cell Count [9]: 181 | Population Apoptotic (%) [10]: 75% | Population Fragmented Nuclei (%) [10]: 6% | Population Healthy Nuclei (%) [10]: 90% | Population Hoechst High Intensity Objects (%) [10]: 4% | Population Membrane Permeable-Phenotype (%) [10]: 6% | Population Mitochondria Different-Phenotype (%) [10]: 18% | Population Mitotic Cells (%) [10]: 25% | Population Normal (%) [10]: 95% | Population Pyknosed Nuclei (%) [10]: 2% | Population Tubulin-Different-Phenotype (%) [10]: 12% | Total Cell Count [10]: 77 | Population Fragmented Nuclei (%) [11]: 7% | Population Healthy Nuclei (%) [11]: 77% | Population Hoechst High Intensity Objects (%) [11]: 2% | Population Membrane Permeable-Phenotype (%) [11]: 3% | Population Mitochondria Different-Phenotype (%) [11]: 12% | Population Normal (%) [11]: 97% | Population Pyknosed Nuclei (%) [11]: 15% | Population Tubulin-Different-Phenotype (%) [11]: 3% | Total Cell Count [11]: 438 | Population Apoptotic (%) [12]: 50% | Population Fragmented Nuclei (%) [12]: 15% | Population Healthy Nuclei (%) [12]: 76% | Population Hoechst High Intensity Objects (%) [12]: 3% | Population Membrane Permeable-Phenotype (%) [12]: 8% | Population Mitochondria Different-Phenotype (%) [12]: 28% | Population Mitotic Cells (%) [12]: 50% | Population Normal (%) [12]: 96% | Population Pyknosed Nuclei (%) [12]: 8% | Population Tubulin-Different-Phenotype (%) [12]: 32% | Total Cell Count [12]: 170
